Reference: ChEMBL document CHEMBL3351561, “Discovery of 9-(1-anilinoethyl)-2-morpholino-4-oxo-pyrido[1,2-a]pyrimidine-7-carboxamides as PI3Kβ/δ inhibitors for the treatment of PTEN-deficient tumours” (Bioorg Med Chem Lett, 2014)
In brackets after ≈: the same amount, converted by molar mass.

Tests used:
[1] = Ratio of total plasma concentration in PTEN-null human PC3 cells xenografted in SCID mouse at 100 mg/kg, po single dose at 0.5 hrs to IC50 for PI3Kbeta in human […] cells; design: species or system PC-3
Method in brief: (§1)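 SCID mice bearing PTEN-null PC3 prostate tumour xenografts got a single oral dose given as a suspension. Total plasma concentration was measured at the sampled time points (0.5, 4 or 8 h). The value is the […] cover over the PI3Kβ cellular IC50, which comes from inhibition of Ser473 Akt phosphorylation in PTEN-null MDA-MB-468 breast adenocarcinoma cells.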

[2] = Ratio of total plasma concentration in PTEN-null human PC3 cells xenografted in SCID mouse at 100 mg/kg, po single dose at 4 hrs to IC50 for PI3Kbeta in human MAD-MB-468 cells; design: species or system PC-3
[3] = target: T1, Phosphatidylinositol 4,5-bisphosphate 3-kinase catalytic subunit beta isoform (Homo sapiens, UniProt P42338); assay: Inhibition of PI3Kbeta in human MAD-MB-468 cells assessed as inhibition of Ser473 Akt phosphorylation by cellular potency assay
T1 sequence (P42338 whole entry, canonical isoform): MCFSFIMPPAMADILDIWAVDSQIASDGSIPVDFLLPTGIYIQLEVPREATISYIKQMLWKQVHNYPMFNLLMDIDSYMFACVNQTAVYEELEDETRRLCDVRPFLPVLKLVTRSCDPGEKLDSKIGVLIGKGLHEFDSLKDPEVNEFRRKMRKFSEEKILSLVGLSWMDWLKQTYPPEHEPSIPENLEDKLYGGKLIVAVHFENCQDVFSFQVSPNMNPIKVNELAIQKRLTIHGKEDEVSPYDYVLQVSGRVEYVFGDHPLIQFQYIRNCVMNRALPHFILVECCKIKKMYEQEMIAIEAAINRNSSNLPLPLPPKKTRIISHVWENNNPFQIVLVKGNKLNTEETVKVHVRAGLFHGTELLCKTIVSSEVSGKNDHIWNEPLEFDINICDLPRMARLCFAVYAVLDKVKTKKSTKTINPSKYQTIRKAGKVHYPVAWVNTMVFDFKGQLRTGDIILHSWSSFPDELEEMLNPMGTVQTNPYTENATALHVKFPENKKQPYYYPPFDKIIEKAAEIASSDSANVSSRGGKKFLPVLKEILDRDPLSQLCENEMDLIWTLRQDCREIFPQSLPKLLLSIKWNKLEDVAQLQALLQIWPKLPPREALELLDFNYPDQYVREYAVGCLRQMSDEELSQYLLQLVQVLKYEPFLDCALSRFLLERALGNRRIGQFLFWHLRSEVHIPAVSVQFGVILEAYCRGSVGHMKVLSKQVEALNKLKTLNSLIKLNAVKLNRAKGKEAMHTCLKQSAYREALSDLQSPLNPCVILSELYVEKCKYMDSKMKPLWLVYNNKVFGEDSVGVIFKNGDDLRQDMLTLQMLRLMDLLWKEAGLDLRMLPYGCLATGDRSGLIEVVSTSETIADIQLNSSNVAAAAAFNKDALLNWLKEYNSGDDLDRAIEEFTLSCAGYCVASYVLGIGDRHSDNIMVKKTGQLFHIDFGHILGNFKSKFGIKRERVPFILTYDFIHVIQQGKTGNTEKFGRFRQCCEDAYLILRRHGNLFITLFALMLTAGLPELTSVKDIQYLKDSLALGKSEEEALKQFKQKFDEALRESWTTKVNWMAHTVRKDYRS

[4] = Apparent permeability from apical (pH 6.5) to […] of human Caco2 cells; assay type: ADME, cell-based; conditions: Caco-2, pH 6.5
[5] = Buffer/octanol partition coefficient, log D of the compound at pH 7.4 by shake flask method; assay type: physicochemical
Method in brief: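 LogD at pH 7.4 was measured by shake-flask with a buffer/octanol volume ratio of 100:1.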

[6] = Intrinsic clearance in human hepatocytes measured per 10^6 cells; assay type: ADME, cell-based, Hepatocyte; conditions: read-out: CLH
Method in brief: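 Intrinsic clearance was measured in human hepatocytes and is expressed in µL/min/10^6 cells.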

[7] = Solubility of the compound in phosphate buffer at pH 7.4; assay type: physicochemical
Method in brief: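 Solubility was measured from solid material in phosphate buffer at pH 7.4.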

[8] = target: T2, Phosphatidylinositol 4,5-bisphosphate 3-kinase catalytic subunit alpha isoform (Homo sapiens, UniProt P42336); assay: Inhibition of human recombinant PI3Kalpha assessed as depletion of ATP substrate by Ultra Glo luciferase assay
T2 sequence (P42336 whole entry, canonical isoform): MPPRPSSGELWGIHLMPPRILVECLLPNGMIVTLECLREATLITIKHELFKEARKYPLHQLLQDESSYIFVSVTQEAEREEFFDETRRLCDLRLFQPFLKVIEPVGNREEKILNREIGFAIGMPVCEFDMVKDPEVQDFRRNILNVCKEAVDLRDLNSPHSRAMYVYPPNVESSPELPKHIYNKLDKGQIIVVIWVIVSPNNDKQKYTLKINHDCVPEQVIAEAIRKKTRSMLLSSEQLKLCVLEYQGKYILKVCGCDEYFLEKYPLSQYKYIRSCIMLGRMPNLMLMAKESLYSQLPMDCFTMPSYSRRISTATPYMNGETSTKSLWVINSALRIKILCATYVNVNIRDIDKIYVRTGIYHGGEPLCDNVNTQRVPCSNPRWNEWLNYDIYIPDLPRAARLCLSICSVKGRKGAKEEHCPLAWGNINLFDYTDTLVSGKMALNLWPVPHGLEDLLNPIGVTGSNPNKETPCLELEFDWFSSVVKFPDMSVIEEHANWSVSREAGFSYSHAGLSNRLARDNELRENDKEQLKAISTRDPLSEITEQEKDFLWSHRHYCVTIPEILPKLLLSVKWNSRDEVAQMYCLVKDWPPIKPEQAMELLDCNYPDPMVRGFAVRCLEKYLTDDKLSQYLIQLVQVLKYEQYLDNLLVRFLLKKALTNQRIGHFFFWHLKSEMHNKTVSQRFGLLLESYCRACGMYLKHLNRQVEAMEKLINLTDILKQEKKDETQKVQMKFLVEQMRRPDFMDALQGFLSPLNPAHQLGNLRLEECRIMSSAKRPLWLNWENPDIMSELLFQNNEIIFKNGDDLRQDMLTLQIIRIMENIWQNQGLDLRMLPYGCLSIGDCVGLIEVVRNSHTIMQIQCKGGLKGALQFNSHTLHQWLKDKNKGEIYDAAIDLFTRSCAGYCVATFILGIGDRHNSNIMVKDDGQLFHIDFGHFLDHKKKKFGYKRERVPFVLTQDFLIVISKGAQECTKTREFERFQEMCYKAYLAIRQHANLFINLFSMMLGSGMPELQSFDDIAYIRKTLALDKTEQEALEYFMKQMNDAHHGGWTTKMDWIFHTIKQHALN
Method in brief: (§2)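 Enzyme IC50s are reported as the geometric mean of 3 or more values.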

[9] = target: T1, Phosphatidylinositol 4,5-bisphosphate 3-kinase catalytic subunit beta isoform; assay: Inhibition of human recombinant PI3Kbeta assessed as depletion of ATP substrate by Ultra Glo luciferase assay; method in brief: as §2
[10] = target: Phosphatidylinositol 4,5-bisphosphate 3-kinase catalytic subunit gamma isoform (Homo sapiens, UniProt P48736); assay: Inhibition of human recombinant PI3Kgamma assessed as depletion of ATP substrate by Ultra Glo luciferase assay; method in brief: as §2
Phosphatidylinositol 4,5-bisphosphate 3-kinase catalytic subunit gamma isoform, sequence (P48736 whole entry, canonical isoform): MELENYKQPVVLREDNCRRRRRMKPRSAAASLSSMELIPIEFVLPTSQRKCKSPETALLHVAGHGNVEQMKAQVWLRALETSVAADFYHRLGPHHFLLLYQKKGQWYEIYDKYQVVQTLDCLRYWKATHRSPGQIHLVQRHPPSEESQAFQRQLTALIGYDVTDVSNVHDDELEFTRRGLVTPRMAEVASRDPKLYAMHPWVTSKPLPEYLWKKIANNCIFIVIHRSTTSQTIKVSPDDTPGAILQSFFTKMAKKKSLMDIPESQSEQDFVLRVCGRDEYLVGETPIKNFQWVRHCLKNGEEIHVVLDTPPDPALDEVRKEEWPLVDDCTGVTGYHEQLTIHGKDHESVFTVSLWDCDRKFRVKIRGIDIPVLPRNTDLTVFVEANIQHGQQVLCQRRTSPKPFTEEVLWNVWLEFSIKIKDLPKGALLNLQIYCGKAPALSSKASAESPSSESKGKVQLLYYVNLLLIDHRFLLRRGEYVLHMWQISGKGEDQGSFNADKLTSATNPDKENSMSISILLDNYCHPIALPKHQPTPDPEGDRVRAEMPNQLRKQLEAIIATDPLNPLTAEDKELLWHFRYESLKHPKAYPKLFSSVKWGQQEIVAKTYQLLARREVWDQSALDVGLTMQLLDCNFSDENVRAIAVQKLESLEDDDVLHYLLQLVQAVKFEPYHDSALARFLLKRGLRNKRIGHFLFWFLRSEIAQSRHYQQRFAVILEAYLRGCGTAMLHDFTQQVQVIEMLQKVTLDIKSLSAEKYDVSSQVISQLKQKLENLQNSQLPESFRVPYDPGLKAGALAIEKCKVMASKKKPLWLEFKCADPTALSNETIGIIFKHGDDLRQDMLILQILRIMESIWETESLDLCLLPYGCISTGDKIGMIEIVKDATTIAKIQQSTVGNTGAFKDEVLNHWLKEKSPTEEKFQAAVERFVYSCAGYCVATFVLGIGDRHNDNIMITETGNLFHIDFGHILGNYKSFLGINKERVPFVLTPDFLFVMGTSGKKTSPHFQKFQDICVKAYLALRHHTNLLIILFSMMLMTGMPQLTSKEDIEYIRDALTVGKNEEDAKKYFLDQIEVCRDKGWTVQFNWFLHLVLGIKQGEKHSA

[11] = target: T3, Phosphatidylinositol 4,5-bisphosphate 3-kinase catalytic subunit delta isoform (Homo sapiens, UniProt O00329); assay: Inhibition of human recombinant PI3Kdelta assessed as depletion of ATP substrate by Ultra Glo luciferase assay; method in brief: as §2
T3 sequence (O00329 whole entry): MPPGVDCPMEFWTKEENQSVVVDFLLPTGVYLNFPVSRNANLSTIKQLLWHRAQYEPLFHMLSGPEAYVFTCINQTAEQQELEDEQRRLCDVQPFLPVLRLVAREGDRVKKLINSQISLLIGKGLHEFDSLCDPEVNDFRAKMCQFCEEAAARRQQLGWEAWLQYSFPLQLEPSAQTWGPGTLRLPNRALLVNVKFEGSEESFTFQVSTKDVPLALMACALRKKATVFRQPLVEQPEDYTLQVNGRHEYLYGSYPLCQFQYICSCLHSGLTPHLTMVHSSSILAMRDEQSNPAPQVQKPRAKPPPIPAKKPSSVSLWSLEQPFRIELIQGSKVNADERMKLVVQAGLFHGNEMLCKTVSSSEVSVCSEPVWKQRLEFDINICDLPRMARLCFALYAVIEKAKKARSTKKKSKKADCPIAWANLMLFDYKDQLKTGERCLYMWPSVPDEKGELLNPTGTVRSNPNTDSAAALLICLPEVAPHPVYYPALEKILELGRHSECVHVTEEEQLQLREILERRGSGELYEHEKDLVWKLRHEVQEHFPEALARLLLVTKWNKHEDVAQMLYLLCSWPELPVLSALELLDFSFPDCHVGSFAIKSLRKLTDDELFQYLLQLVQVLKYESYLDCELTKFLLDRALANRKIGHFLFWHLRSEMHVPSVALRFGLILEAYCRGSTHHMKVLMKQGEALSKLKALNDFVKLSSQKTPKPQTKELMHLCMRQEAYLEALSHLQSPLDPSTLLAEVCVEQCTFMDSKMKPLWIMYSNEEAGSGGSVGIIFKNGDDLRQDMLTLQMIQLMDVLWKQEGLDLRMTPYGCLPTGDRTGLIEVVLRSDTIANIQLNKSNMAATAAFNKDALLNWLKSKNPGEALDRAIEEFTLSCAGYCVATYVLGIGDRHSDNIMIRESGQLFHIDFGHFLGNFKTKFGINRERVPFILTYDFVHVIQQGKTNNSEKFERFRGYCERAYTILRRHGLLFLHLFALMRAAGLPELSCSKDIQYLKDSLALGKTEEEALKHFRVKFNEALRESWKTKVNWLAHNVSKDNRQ

[12] = target: T2, Phosphatidylinositol 4,5-bisphosphate 3-kinase catalytic subunit alpha isoform; assay: Inhibition of PI3Kalpha in human BT474 cells assessed as inhibition of […] Akt phosphorylation after 2 hrs by fluorescence assay; assay type: cell-based, BT-474
Method in brief: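 BT474 cells were seeded in DMEM with 10% FCS and 1% glutamine and left to adhere overnight, then treated with compound in DMSO for 2 h at 37 °C and 5% CO2. Cells were lysed with a phosphatase/protease-inhibitor buffer. Lysate was captured on anti-total-Akt plates, probed with anti-phospho-Akt Thr308 and an HRP secondary, and read by fluorescence (ex 325/em 420 nm). Values are the geometric mean of ≥2 determinations.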

[13] = Fraction unbound in mouse plasma; assay type: ADME, cell-free
Method in brief: (§3)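 Protein binding was measured in nude mouse plasma and in human plasma and is expressed as fraction unbound (%).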

[14] = Fraction unbound in human plasma; assay type: ADME, cell-free; method in brief: as §3
[15] = Clearance in mouse plasma at 5 umol/kg, iv and 30 umol/kg, po; assay type: ADME, organism-based
Method in brief: (§4)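 […] mice were dosed at 5 µmol/kg i.v. and 30 µmol/kg p.o. Clearance is given in mL/min/kg and oral bioavailability in %.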

[16] = Bioavailability in mouse plasma at 5 umol/kg, iv and 30 umol/kg, po; assay type: ADME, organism-based; method in brief: as §4
[17] = Half life in mouse plasma at 5 umol/kg, iv and 30 umol/kg, po; assay type: ADME, organism-based
Mus musculus [18] = assay: Inhibition of Akt phosphorylation in SCID mouse xenografted with PTEN-null human PC3 cells at 100 mg/kg, po measured after 30 mins; assay type: functional; conditions: PC-3, 0.5 h
Method in brief: (§5)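 SCID mice carrying PTEN-null PC3 prostate xenografts received a single oral dose as a suspension (50, 100 or 200 mg/kg).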

Mus musculus [19] = assay: Inhibition of Akt phosphorylation in SCID mouse xenografted with PTEN-null human PC3 cells at 100 mg/kg, po measured after 4 hrs; assay type: functional; conditions: PC-3, 4 h; method in brief: as §5
[20] = Total plasma concentration in SCID mouse xenografted with PTEN-null human PC3 cells at 100 mg/kg, po measured after 30 mins; assay type: ADME, organism-based, PC-3; design: dose 100 mg/kg, route oral
Method in brief: (§6)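 Total plasma concentration was measured in SCID mice carrying PC3 xenografts after a single oral dose given as a suspension (50, 100 or 200 mg/kg). Samples were taken at 0.5 to 8 h.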

[21] = Total plasma concentration in SCID mouse xenografted with PTEN-null human PC3 cells at 100 mg/kg, po measured after 4 hrs; assay type: ADME, organism-based, PC-3; design: dose 100 mg/kg, route oral; method in brief: as §6
Homo sapiens = species: Homo sapiens; assay: Ratio of IC50 for PI3Kalpha human BT474 cells to IC50 PI3Kbeta in human […] cells
[22] = Total plasma concentration in SCID mouse xenografted with PTEN-null human PC3 cells at 200 mg/kg, po measured after 30 mins; assay type: ADME, organism-based, PC-3; design: dose 200 mg/kg, route oral; method in brief: as §6
[23] = Total plasma concentration in SCID mouse xenografted with PTEN-null human PC3 cells at 200 mg/kg, po measured after 4 hrs; assay type: ADME, organism-based, PC-3; design: dose 200 mg/kg, route oral; method in brief: as §6
[24] = Total plasma concentration in SCID mouse xenografted with PTEN-null human PC3 cells at 200 mg/kg, po measured after 8 hrs; assay type: ADME, organism-based, PC-3; design: dose 200 mg/kg, route oral; method in brief: as §6
[25] = Ratio of total plasma concentration in PTEN-null human PC3 cells xenografted in SCID mouse at 200 mg/kg, po single dose at 0.5 hrs to IC50 for PI3Kbeta in human […] cells; design: species or system PC-3; method in brief: as §1
[26] = Ratio of total plasma concentration in PTEN-null human PC3 cells xenografted in SCID mouse at 200 mg/kg, po single dose at 4 hrs to IC50 for PI3Kbeta in human […] cells; design: species or system PC-3; method in brief: as §1
[27] = Ratio of total plasma concentration in PTEN-null human PC3 cells xenografted in SCID mouse at 200 mg/kg, po single dose at 8 hrs to IC50 for PI3Kbeta in human […] cells; design: species or system PC-3; method in brief: as §1
Mus musculus [28] = assay: Inhibition of Akt phosphorylation in SCID mouse xenografted with PTEN-null human PC3 cells at 200 mg/kg, po measured after 30 mins; assay type: functional; conditions: PC-3, 0.5 h; method in brief: as §5
Mus musculus [29] = assay: Inhibition of Akt phosphorylation in SCID mouse xenografted with PTEN-null human PC3 cells at 200 mg/kg, po measured after 4 hrs; assay type: functional; conditions: PC-3, 4 h; method in brief: as §5
Mus musculus [30] = assay: Inhibition of Akt phosphorylation in SCID mouse xenografted with PTEN-null human PC3 cells at 200 mg/kg, po measured after 8 hrs; assay type: functional; conditions: PC-3, 8 h; method in brief: as §5

Row | IC50 [3] [nM] | Papp A→B [4] [×10⁻⁶ cm/s] | logD [5] | hepatocyte CLint [6] [µL/min/1e6 cells] | solubility [7] [µM] | IC50 [8] [nM] | IC50 [9] [nM] | IC50 [10] [µM] | IC50 [11] [nM] | IC50 [12] [µM] | fraction unbound [13] | fraction unbound [14] | clearance [15] [mL/min/kg] | bioavailability [16] [%] | SMILES | also measured
1 | 62 | 34 | 2.3 | 3 | 130 (≈ 57.1 µg/mL) | 1300 | 37 | 13.5 | 230 | 11.6 | 0.12 | 0.21 | 45 | 70 | CC(Nc1ccc(F)cc1)c1cc(C(=O)N(C)C)cn2c(=O)cc(N3CCOCC3)nc12 (single isomer, unassigned; (-)) | Ratio [1]: 140; Ratio [2]: 16; half-life [17]: 66 min; inhibition in vivo at 100 mg/kg (Mus musculus [18]): 85%; inhibition in vivo at 100 mg/kg (Mus musculus [19]): 60%; concentration at 0.5 h [20]: 71 µM; concentration at 4 h [21]: 8.1 µM; Ratio IC50 (Homo sapiens): 190
2 | 34 | 44 | 2.7 | 9 | 20 (≈ 9.15 µg/mL) | 340 | 7 | 3 | 45 | 4.7 | 0.087 | 0.14 | 74 | 35 | CC(Nc1ccc(F)c(F)c1)c1cc(C(=O)N(C)C)cn2c(=O)cc(N3CCOCC3)nc12 (single isomer, unassigned; (-)) | concentration at 0.5 h [22]: 3.9 µM; concentration at 4 h [23]: 2300 nM; concentration at 8 h [24]: 300 nM; Ratio [25]: 10; Ratio [26]: 5.9; Ratio [27]: 2.5; inhibition in vivo at 200 mg/kg (Mus musculus [28]): 81%; inhibition in vivo at 200 mg/kg (Mus musculus [29]): 81%; inhibition in vivo at 200 mg/kg (Mus musculus [30]): 71%
